Measured values of several laboratories.
Each line is one published result; the experiments were not run side by side.

Structure (SMILES)	test	system	setting	endpoint	result
Cn1cc(-c2ccc(S(=O)(=O)[C@@H]3C[C@@H](C(=O)NC4(C#N)CC4)N(C(=O)C4(C(F)(F)F)CC4)C3)c(C(F)(F)F)c2)cn1	–	human, plasma	oral, 100 mg, single dose, fasted, healthy volunteers	half-life	13.1 h
CO[C@@H]1[C@H](OC(=O)N2CC(CCN3CCOCC3)C2)CC[C@]2(CO2)[C@H]1[C@@]1(C)O[C@@H]1CC=C(C)C	–	human, plasma	subcutaneous, 2.4 mg, single dose, healthy volunteers	half-life	0.69 h
CC(C)(C)c1ccc(O)c(CN(Cc2cc(C(C)(C)C)ccc2O)C2CCC(NC(N)=O)CC2)c1 (stereo not shown)	–	male C57BL/6 mouse, plasma	intraperitoneal, 10 mg/kg, single dose	Vd	3.7 L
COc1ccc([C@@H]2CN(C(=O)[C@@H](O)CO)C[C@@]2(C)[C@@H](C)O)cc1OC1CN(c2ccc(C)cn2)C1	–	human, plasma	oral, 0.5 mg, single dose, healthy volunteers	half-life	11.9 h
CCCCC(=O)OCOC(=O)C1CC(C)(C)N([O])C1(C)C (stereo not shown)	chemical stability	bovine, serum	–	half-life	0.817 h
CC(C)n1cc(C#N)c2cc(-n3cc(C(=O)O)cn3)ccc21	–	human, plasma	oral, 200 mg, single dose, fed, healthy volunteers	half-life	15 h
CC[C@H](C)[C@H](NC(=O)[C@H](CCC(=O)O)NC(=O)[C@H](CO)NC(=O)[C@@H](NC(=O)[C@@H](N)CO)C(C)C)C(=O)N[C@@H](CCC(N)=O)C(=O)N[C@@H](CC(C)C)C(=O)N[C@@H](CCSC)C(=O)N[C@@H](Cc1cnc[nH]1)C(=O)N[C@@H](CC(N)=O)C(=O)N[C@@H](CC(C)C)C(=O)NCC(=O)N[C@@H](CCCCN)C(=O)N[C@@H](Cc1cnc[nH]1)C(=O)N[C@@H](CC(C)C)C(=O)N[C@@H](CC(N)=O)C(=O)N[C@@H](CO)C(=O)N[C@@H](CCSC)C(=O)N[C@@H](CCC(=O)O)C(=O)N[C@@H](CCCN=C(N)N)C(=O)N[C@H](C(=O)N[C@@H](CCC(=O)O)C(=O)N[C@@H](Cc1c[nH]c2ccccc12)C(=O)N[C@@H](CC(C)C)C(=O)N[C@@H](CCCN=C(N)N)C(=O)N[C@@H](CCCCN)C(=O)N[C@@H](CCCCN)C(=O)N[C@@H](CC(C)C)C(=O)N[C@@H](CCC(N)=O)C(=O)N[C@@H](CC(=O)O)C(=O)N[C@H](C(=O)N[C@@H](Cc1cnc[nH]1)C(=O)N[C@@H](CC(N)=O)C(=O)N[C@@H](Cc1ccccc1)C(=O)O)C(C)C)C(C)C	chemical stability, HPLC	aqueous buffer	0.5 mg/mL, 10 min, pH 6.5	compound remaining	100%
COCCOc1cnc2ccn([C@H](C)c3nnc4c(F)cc(-c5cnn(C)c5)cn34)c(=O)c2c1	–	human, plasma	oral, 400 mg, multiple doses, once daily, patients	half-life	7.7 h
CC(=O)N[C@@H](Cc1ccccc1)C(=O)N[C@@H](Cc1ccccc1)C(=O)N1CCC[C@H]1C(=O)N[C@@H](CC(C)C)C(=O)NCC(=O)N[C@@H](CC(C)C)C(=O)N[C@@H](C)C(=O)NCC(=O)N[C@@H](CC(=O)O)C(=O)N[C@@H](CC(=O)O)C(=O)O	chemical stability	human, plasma	1 mM, pH 7.4	half-life	20.7 h
CC(C)(O)c1ccccc1-c1ccc2[nH]c(/C=C/c3ccc(C(F)(F)F)cc3)nc2c1	–	male human, plasma	oral, 5 mg, single dose, fasted, healthy volunteers	half-life	29.9 h
